In the library only some 1.5% were active in any assay of this set; here they are far more common.
AF4-AF9 inh = inhibitors of AF4 peptide binding to AF9, primary screen, biochemical, AlphaScreen, biotin-AF4 peptide, FLAG-AF9, single point; Protein AF-9 (Homo sapiens), P42568; inhibition, % at 10 µM; 350,000 tested, 0.47% active; AID 651704, 2012;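 active = every replicate reaching a set inhibition limit, whatever the replicate mean, cut at about 25% in these data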;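 also: 0% = plate neutral control median and 100% = total signal loss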
Target sequence (P42568 whole entry, looked up): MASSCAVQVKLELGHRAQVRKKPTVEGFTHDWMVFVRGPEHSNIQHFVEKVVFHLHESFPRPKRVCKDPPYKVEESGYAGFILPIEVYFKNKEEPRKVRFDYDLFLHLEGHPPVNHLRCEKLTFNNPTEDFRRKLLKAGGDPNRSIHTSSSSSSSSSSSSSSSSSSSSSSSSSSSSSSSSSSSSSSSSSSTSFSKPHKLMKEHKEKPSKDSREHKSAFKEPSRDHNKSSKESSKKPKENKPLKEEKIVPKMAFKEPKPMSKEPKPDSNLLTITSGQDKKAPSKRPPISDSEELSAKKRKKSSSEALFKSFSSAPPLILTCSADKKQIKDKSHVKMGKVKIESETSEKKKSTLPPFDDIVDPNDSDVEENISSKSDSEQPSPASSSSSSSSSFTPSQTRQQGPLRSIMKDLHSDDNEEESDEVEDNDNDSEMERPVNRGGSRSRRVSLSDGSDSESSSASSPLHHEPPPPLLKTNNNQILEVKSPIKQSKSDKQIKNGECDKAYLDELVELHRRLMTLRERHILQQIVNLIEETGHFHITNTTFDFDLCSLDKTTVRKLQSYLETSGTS
RAD52 anneal inh = RAD52 DNA annealing inhibitors, primary screen, biochemical, FRET, single point, set 2. DNA repair protein RAD52 homolog (Homo sapiens), P43351. recombinant RAD52 DNA annealing, FRET fluorescence. inhibition, % at 18.7 µM. 360,000 tested, 0.46% active;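 active = every replicate showing at least 50% inhibition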
ERAP1 inh = human ERAP1 aminopeptidase inhibitors, primary screen, biochemical, single point, plate reader | 340,000 tested, 0.15% active | Endoplasmic reticulum aminopeptidase 1 (Homo sapiens), Q9NZ08 | inhibition, % at 10.7 µM | recombinant ERAP1, Leu-AMC fluorescence, 60 min;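 active = mean replicate inhibition of at least 30%, or all replicates individually reaching that 30% level; inactive = mean below 30% and not every replicate reaching it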;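 also: 0% = neutral control wells and 100% = L-leucinethiol positive control wells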
GSIS activator = GLuc luminescence reporter in INS-1E cells, primary screen for activators of glucose-dependent secretion of insulin. INS-1E GLuc reporter insulin secretion, 2-3 h. 370,000 tested, 0.61% active. activation, % at 16.6 µM;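 active = lowest replicate activation of at least 40%, so every replicate reaches that level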;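 also: 0% = median of neutral control wells and 100% = median of IBMX positive control wells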
S100A4 MyoIIA = inhibitors of S100A4-myosin IIA peptide binding, primary screen, biochemical, fluorescence polarization, TAMRA-MyoIIA peptide | inhibition, % at 10.7 µM | 360,000 tested, 0.14% active | Protein S100-A4 (Homo sapiens), P26447 | AID 652163, 2013;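 active = mean inhibition of at least 70% across replicates, with every replicate also reaching that level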
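Material: S100A4 monomer protein / Buffer or medium: 50 mM HEPES pH 7.2, 10 mM CaCl2, 100 mM KCl / Times: 5 min incubation before reading / Benchmarks: neutral control DMSO, positive control TFP / Reagent: labelled myosin peptide probe, 5 nM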
Active calls of the source: *; / = no result shown.

SMILES	AF4-AF9 inh	RAD52 anneal inh	ERAP1 inh	GSIS activator	S100A4 MyoIIA
Nc1nc(Cl)cc(NCCc2ccccc2)n1	-7	-15	-4	14	-2
O=C(N/N=C/c1ccncc1)c1cc(-c2ccc(Br)s2)[nH]n1	2	-18	0	43*	0
COc1ccc(C[C@H]2CN3C(=NC[C@@H]3Cc3ccccc3)N2CCNC(=O)CCC2CCCCC2)cc1	20	26	10	155*	2
CN(C)Cc1cn(CC[C@H]2CC[C@H](NC(=O)Cc3cccnc3)[C@H](CO)O2)nn1	-3	12	4	2	94*
COc1ccc(CCN=C(N)NS(=O)(=O)c2ccc(C)c(C)c2)cc1OC	-1	-9	-1	91*	4
CCCCCCCC[n+]1cccc(C(=O)N(CC)CC)c1	-2	3	-2	17	-7
COc1ccc([C@@H]2CC=CC[C@@H](C)Oc3ccccc3C(=O)N(C)[C@@H](C)C(=O)N2)c(OC)c1 (mixture of isomers)	/	/	/	2	/
Cc1ccc(S(=O)(=O)N2CCN(C(=O)COC(=O)c3ccc(O)cc3)CC2)c(C)c1	-1	-7	3	49*	-4
O=C(O)c1ccc(-n2nnnc2SCc2ccccc2Br)cc1	-1	-6	0	48*	-3
COc1ccc(N/C=C\C(=O)c2ccc(Br)cc2)cc1OC	/	/	/	131*	/
Cc1ccc(NS(=O)(=O)c2ccc3c(c2)oc(=O)n3C)cc1	3	-15	-2	-10	-2
CCN(CC)CCCNC(=O)c1cc(-c2ccccc2)c(N2CCCCC2)s1	29*	22	7	-2	7
COc1ccc(S(=O)(=O)N(C)c2ccc(C(=O)N3CCOCC3)cc2)cc1OC	0	9	-1	41	6
COc1ccc(OC)c(CN2C(=O)c3ccccc3C2C(=O)NCC2CCCO2)c1 (stereo not given)	6	-6	/	52*	-4
Cc1nc2ccc3nc(NC(=O)C4COc5ccccc5O4)sc3c2s1 (stereo not given)	48*	-17	0	/	-3
C[C@@H](NC(=O)[C@H]1[C@H](CO)[C@H]2Cn3c(ccc(C4=CCCCC4)c3=O)[C@@H]1N2)c1ccccc1	2	-19	3	16	0
OCCNc1nc(-c2ccccc2)c2cc(Br)ccc2n1	0	4	1	59*	2
CCOc1ncccc1C(=O)Nc1cccc(S(=O)(=O)NC2=NCCC2)c1	0	5	1	55*	-4
CC=Cc1ccc2n(c1=O)C[C@@H]1[C@@H](CO)[C@H](C(=O)NCCc3ccncc3)[C@H]2N1CCC(F)(F)F (mixture of isomers)	/	/	/	11	/
COc1ccc(CCC(=O)NC2CCC(C)CC2)cc1 (stereo not given)	-1	-17	-1	77*	3
C[C@H](CO)N1C[C@H](C)[C@@H](CN(C)Cc2ccncc2)Oc2cc(-c3ccccc3F)ccc2S1(=O)=O	6	23	0	-31	6
CCCOc1ccc(C(=O)OCCN(CC)CC)cc1N	4	95*	-3	/	-4
Cn1c(-c2ccccc2)cc(=NNS(C)(=O)=O)c2cc(S(=O)(=O)O)ccc21	-5	-19	37*	-11	-2
C/C=C/c1ccc(C2[C@H]3CNC[C@@H]2N3Cc2ccc3c(c2)OCO3)cc1 (stereo not given in full)	/	/	/	15	/
COc1ccccc1NC(=O)Nc1ccc2c(c1)C(=O)N(C)C[C@@H](OC)[C@H](C)CN(Cc1ccccc1Cl)[C@H](C)CO2	3	-14	-1	-2	-14
SMILES	AF4-AF9 inh	RAD52 anneal inh	ERAP1 inh	GSIS activator	S100A4 MyoIIA
COc1ccc(NC(=O)N(C)C[C@@H]2Oc3ccc(NC(=O)NC4CCCCC4)cc3CC(=O)N([C@H](C)CO)C[C@H]2C)cc1	-2	14	-2	16	-4
CCc1cc(=O)oc2c(CN3CCN(C)CC3)c(O)ccc12	1	8	36*	-2	2
COc1ccc2c3c(n(C)c2c1)[C@H](CO)N(CC1CCOCC1)CC31CN(C(C)=O)C1	/	/	/	21	/
CO[C@@H]1CN(C)C(=O)c2ccc(NC(C)=O)cc2OC[C@@H](C)N(Cc2cccnc2)C[C@@H]1C	/	/	/	-2	/
C[C@H]1CC=CC[C@H](c2ccccc2)NC(=O)[C@H](Cc2ccccc2)N(C)C(=O)c2ccccc2O1 (mixture of isomers)	/	/	/	-6	/
CCCNC(=O)[C@H]1[C@H](CO)[C@H]2Cn3c(ccc(-c4ccc(F)cc4)c3=O)[C@@H]1N2CCC	-4	-5	0	-10	14
C[C@@H]1CN([C@H](C)CO)C(=O)c2cc(NS(=O)(=O)c3cn(C)cn3)ccc2O[C@@H](C)CCCCO[C@H]1CN(C)S(=O)(=O)c1cccs1	0	4	0	20	-1
COc1cc2c(cc1NC(=O)c1cccnc1)oc1ccccc12	/	/	/	5	/
Cc1cnc(C(=O)OC(C)C(=O)NCc2ccccc2)cn1 (stereo not given)	0	0	-4	59*	-1
COc1cccc(S(=O)(=O)N2C[C@@H]3N[C@H](C2)C3c2ccc(-c3ccccc3C)cc2)c1 (stereo not given in full)	-4	43	0	-4	-6
CCOc1ccc(NCc2cccn2-c2nnc(N3CCC(C(=O)NCCCN4CC(C)CC(C)C4)CC3)s2)cc1 (stereo not given)	40*	18	1	-16	0
COc1ccccc1CN1CC(C(=O)NCCCc2ccc(F)cc2)CCC1=O (stereo not given)	42*	-12	-2	10	-4
C[C@@H]1CN([C@@H](C)CO)C(=O)c2cccc(NS(=O)(=O)c3cccs3)c2O[C@H]1CN(C)C(=O)Nc1ccccc1	/	/	/	4	/
CCCN(C)C[C@@H]1OCCCC[C@H](C)Oc2ccc(NC(=O)Nc3ccc(F)cc3)cc2C(=O)N([C@H](C)CO)C[C@@H]1C	6	53*	-16	-13	6
C[C@H]1CN(C)C(=O)c2cccc(NS(C)(=O)=O)c2O[C@H]1CN(C)S(C)(=O)=O	/	/	/	0	/
C[C@H]1CN([C@@H](C)CO)C(=O)c2ccccc2-c2ccccc2CO[C@@H]1CN(C)C(=O)Nc1ccc2c(c1)OCO2	/	/	/	-7	/
CC1(C)OC(=O)C2=C(C[C@@H](C3CCCCC3)O[C@@H]2c2ccc(F)cc2)O1	-1	-12	/	-26	1
CC(NCC(O)COCCC12CC3CC(CC(C3)C1)C2)c1ccccc1 (stereo not given)	9	55*	3	167*	-3
C[C@@H](NC(=O)C[C@H]1CC[C@H]2[C@@H](COC[C@H](O)CN2C(=O)Nc2cc(Cl)cc(Cl)c2)O1)c1ccccc1	1	10	-2	-6	-2
C[C@H](O)C#Cc1ccc2c(c1)O[C@H](CN(C)CC1CC1)[C@H](C)CN([C@@H](C)CO)S2(=O)=O	/	/	/	5	/
CCCN(C)C[C@@H]1Oc2ncc(C#Cc3ccccc3OC)cc2C(=O)N([C@H](C)CO)C[C@@H]1C	9	57*	0	/	-7
O=C(NN1C(=O)C2C3C=CC(O3)C2C1=O)c1cccc(Br)c1 (stereo not given)	-17	0	12	78*	-2
COc1ccc2c3c([nH]c2c1)[C@@H](CO)N(C(=O)CN(C)C)CC31CN(CC2CC2)C1	16	56*	6	23	-3
CCc1ccc(C(=O)COC(=O)C(Cc2ccccc2)NC(=O)C2CCC(C)CC2)cc1 (stereo not given)	/	/	/	48*	/
CO[C@@H]1CN(C)C(=O)c2cc(NC(=O)Nc3ccc(Cl)c(Cl)c3)ccc2OC[C@H](C)NC[C@@H]1C	/	52*	/	-6	/
N/C(=N\OC(=O)c1ccccc1Br)c1ccc([N+](=O)[O-])cc1	1	2	-1	-1	-1
Cc1ccc(-c2nnc(N3CCN(C(=O)CN4C(=O)c5ccccc5C4=O)CC3)c3ccccc23)cc1	/	/	/	53*	/

Bioassay records deposited in PubChem BioAssay by Broad Institute.
